From PMC6055826 (Chemistry (Weinheim an Der Bergstrasse, Germany), 2018)

How the values were obtained:
Hydrolytic stability = format: physicochemical; conditions: for Recovery [%] (pH): 24 hours with stirring
Outline: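 Test compound stirred for 24 hours in buffer at each of three pH values: pH 1 in HCl buffer, pH 7 in phosphate-buffered saline, and pH 10 in sodium borate buffer. Stability expressed as recovery of test compound.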

[1] = logD by reversed-phase HPLC; format: physicochemical; conditions: pH 7.5
[2] = Metabolic stability assay, pooled human liver microsomes; format: in vitro ADME; conditions: predicted maximum oral bioavailability
Outline: (§1)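 Metabolic stability measured in vitro in pooled liver microsomes (human, rat or mouse) or freshly harvested rat hepatocytes.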

[3] = Metabolic stability assay, pooled mouse liver microsomes; format: in vitro ADME; conditions: predicted maximum oral bioavailability
Outline: as §1

[4] = Bidirectional Caco2 permeability assay, 24-well format; format: in vitro ADME; conditions: human, Caco-2
Outline: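 Caco-2 monolayers run bidirectionally in a 24-well format, measuring apparent permeability both apical-to-basolateral (A-B) and basolateral-to-apical (B-A). Efflux ratio calculated as Papp B-A divided by Papp A-B.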

[5] = Metabolic stability assay, pooled rat liver microsomes; format: in vitro ADME; conditions: predicted maximum oral bioavailability
Outline: as §1

[6] = system: freshly harvested rat hepatocytes (rHep); test: Metabolic stability assay, freshly harvested rat hepatocytes; format: in vitro ADME; conditions: predicted maximum oral bioavailability
Outline: as §1

[7] = pH 7 (phosphate-buffered saline)

Compound	Recovery [%] (pH) (Hydrolytic stability; pH 1 (HCl buffer))	Recovery [%] (pH) (Hydrolytic stability; [7])	Recovery [%] (pH) (Hydrolytic stability; pH 10 (sodium borate buffer))	chromatographic logD [1]	F max (h/r/m)-LMs [%] ([2]; listed as C00021)	F max (h/r/m)-LMs [%] [3] [%]	Papp A→B [4] [nm/s]	efflux ratio [4]	F max (h/r/m)-LMs [%] [5] [%]	F max rHep [%] [6] [%]	F max (h/r/m)-LMs [%] ([2]; listed as C00015)	F max (h/r/m)-LMs [%] [2] [%]	hydrolytic stability (in words) (Hydrolytic stability; after 24 hours with stirring at pH 1, 7 and 10)
O=S(=Nc1cccc(F)c1)(c1ccccc1)N1CCCCC1 (centres unmarked) [2 bc]	100 (1) 100 (7) 100 (10) %	100 (1) 100 (7) 100 (10) %	100 (1) 100 (7) 100 (10) %	4.3	8.3	16	252	0.45	0.5	2.1			
CS(=O)(=O)N=S(=O)(c1ccccc1)N1CCCCC1 (centres unmarked) [2 ea, N‐[Oxo(phenyl)(piperidin‐1‐yl)‐λ^6‐sulfanylidene]methanesulfonamide]	100 (1) 100 (7) 100 (10) %	100 (1) 100 (7) 100 (10) %	100 (1) 100 (7) 100 (10) %	2		83	363	0.67	33	20	100		
CN=S(=O)(c1ccccc1)N1CCCCC1 (centres unmarked) [2 cm]	100 (1) 100 (7) 100 (10) %	100 (1) 100 (7) 100 (10) %	100 (1) 100 (7) 100 (10) %	2.4		47	404	0.57	18	19		84	
O=S(=NC(F)(F)F)(c1ccccc1)N1CCCCC1 (centres unmarked) [2 cs, 1‐[S‐Phenyl‐N‐(trifluoromethyl)sulfonimidoyl]piperidine]	56%	100%	91%	3.7		9.3	192	0.7	10	6.8		19	signs of hydrolysis at pH 1 and 10
